In ChEMBL document CHEMBL1275592, “AmpN-AmpG operon is essential for expression of L1 and L2 beta-lactamases in Stenotrophomonas maltophilia” (2010):
In brackets after ≈: the same amount, converted by molar mass.

How the values were obtained:
Type in all cases: functional
[1] = test system: Stenotrophomonas maltophilia; assay: Antimicrobial activity against ampN deficient Stenotrophomonas maltophilia KJ by agar dilution method
Summary of the method: (§1)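 MICs were determined in triplicate by standard 2-fold serial agar dilution, following CLSI guidelines.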

[2] = test system: Stenotrophomonas maltophilia; assay: Antimicrobial activity against Stenotrophomonas maltophilia KJN2 harboring pRK-EcG plasmid and ampN with xylE-Gmomega cassette insertion by agar dilution method; summary of the method: as §1
[3] = test system: Stenotrophomonas maltophilia; assay: Antimicrobial activity against Stenotrophomonas maltophilia KJN1 harboring ampN with xylE-Gmomega cassette insertion by agar dilution method; summary of the method: as §1
[4] = test system: Stenotrophomonas maltophilia; assay: Antimicrobial activity against Stenotrophomonas maltophilia KJ harboring pRK-NG plasmid by agar dilution method; summary of the method: as §1
[5] = test system: Stenotrophomonas maltophilia; assay: Antimicrobial activity against Stenotrophomonas maltophilia KJ by agar dilution method; summary of the method: as §1
[6] = test system: Stenotrophomonas maltophilia; assay: Antimicrobial activity against Stenotrophomonas maltophilia KJ harboring pRK415 plasmid by agar dilution method; summary of the method: as §1
[7] = test system: Stenotrophomonas maltophilia; assay: Antimicrobial activity against Stenotrophomonas maltophilia KJN2 harboring ampN with xylE-Gmomega cassette insertion by agar dilution method; summary of the method: as §1
[8] = test system: Stenotrophomonas maltophilia; assay: Antimicrobial activity against ampN deficient Stenotrophomonas maltophilia KJ harboring ampG with xylE-Gmomega cassette insertion by agar dilution method; summary of the method: as §1
[9] = test system: Stenotrophomonas maltophilia; assay: Antimicrobial activity against Stenotrophomonas maltophilia KJN2 harboring pRK-G plasmid and ampN with xylE-Gmomega cassette insertion by agar dilution method; summary of the method: as §1
[10] = test system: Stenotrophomonas maltophilia; assay: Antimicrobial activity against Stenotrophomonas maltophilia KJN2 harboring pRK-NG plasmid and ampN with xylE-Gmomega cassette insertion by agar dilution method; summary of the method: as §1
[11] = test system: Stenotrophomonas maltophilia; assay: Antimicrobial activity against Stenotrophomonas maltophilia KJG harboring ampG with xylE-Gmomega cassette insertion by agar dilution method; summary of the method: as §1
[12] = test system: Stenotrophomonas maltophilia; assay: Antimicrobial activity against Stenotrophomonas maltophilia KJN2 harboring pRK415 plasmid and ampN with xylE-Gmomega cassette insertion by agar dilution method; summary of the method: as §1

SMILES	MIC [1] [µg/mL]	MIC [2] [µg/mL]	MIC [3] [µg/mL]	MIC [4] [µg/mL]	MIC [5] [µg/mL]	MIC [6] [µg/mL]	MIC [7] [µg/mL]	MIC [8] [µg/mL]	MIC [9] [µg/mL]	MIC [10] [µg/mL]	MIC [11] [µg/mL]	MIC [12] [µg/mL]
C[C@H]1[C@H](NC(=O)/C(=N\OC(C)(C)C(=O)O)c2csc(N)n2)C(=O)N1S(=O)(=O)O [AZTREONAM]	32 (≈ 73.5 µM)	> 1020	32 (≈ 73.5 µM)	> 1020	> 1020	> 1020	16 (≈ 36.7 µM)	16 (≈ 36.7 µM)	32 (≈ 73.5 µM)	> 1020	16 (≈ 36.7 µM)	16 (≈ 36.7 µM)
CC1(C)S[C@@H]2[C@H](NC(=O)C(C(=O)O)c3ccccc3)C(=O)N2[C@H]1C(=O)O (stereo partly specified) [CARBENICILLIN]	4 (≈ 10.6 µM)	512 (≈ 1350 µM)	8 (≈ 21.1 µM)	1020 (≈ 2710 µM)	1020 (≈ 2710 µM)	1020 (≈ 2710 µM)	2 (≈ 5.29 µM)	2 (≈ 5.29 µM)	4 (≈ 10.6 µM)	1020 (≈ 2710 µM)	2 (≈ 5.29 µM)	4 (≈ 10.6 µM)
CO[C@@]1(NC(=O)Cc2cccs2)C(=O)N2C(C(=O)O)=C(COC(N)=O)CS[C@@H]21 [CEFOXITIN]	32 (≈ 74.9 µM)	1020 (≈ 2400 µM)	32 (≈ 74.9 µM)	1020 (≈ 2400 µM)	1020 (≈ 2400 µM)	1020 (≈ 2400 µM)	32 (≈ 74.9 µM)	32 (≈ 74.9 µM)	64 (≈ 150 µM)	1020 (≈ 2400 µM)	32 (≈ 74.9 µM)	32 (≈ 74.9 µM)
